In ChEMBL document CHEMBL4052595, “Application of Residual Dipolar Couplings and Selective Quantitative NOE to Establish the Structures of Tetranortriterpenoids from Xylocarpus rumphii” (J Nat Prod, 2017):
Calls of active or inactive are those of the source.

How the values were obtained:
Type in all cases: functional, cell-based
[1] = tested on: BT-549; assay: Growth inhibition of human BT549 cells at 10^-5 M incubated for 48 hrs by sulforhodamine B assay
How it was run: (§1)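 Run in the NCI59 one-dose cell-line screen, with each compound tested at a single concentration of 1 × 10−5 M.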

[2] = tested on: T47D; assay: Growth inhibition of human T47D cells at 10^-5 M incubated for 48 hrs by sulforhodamine B assay
How it was run: (§2)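 Tested at a single concentration of 1 × 10−5 M as part of the NCI59 cell-line one-dose screen.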

[3] = tested on: Hs-578T; assay: Growth inhibition of human Hs 578T cells at 10^-5 M incubated for 48 hrs by sulforhodamine B assay; how it was run: as §1
[4] = tested on: MCF7; assay: Growth inhibition of human MCF7 cells at 10^-5 M incubated for 48 hrs by sulforhodamine B assay; how it was run: as §1
[5] = tested on: MDA-MB-231; assay: Growth inhibition of human MDA-MB-231 cells at 10^-5 M incubated for 48 hrs by sulforhodamine B assay; how it was run: as §1
[6] = tested on: DU-145; assay: Growth inhibition of human DU145 cells at 10^-5 M incubated for 48 hrs by sulforhodamine B assay; how it was run: as §1
[7] = tested on: UO-31; assay: Growth inhibition of human UO31 cells at 10^-5 M incubated for 48 hrs by sulforhodamine B assay; how it was run: as §2
[8] = tested on: PC-3; assay: Growth inhibition of human PC3 cells at 10^-5 M incubated for 48 hrs by sulforhodamine B assay; how it was run: as §1
[9] = tested on: SN12C; assay: Growth inhibition of human SN12C cells at 10^-5 M incubated for 48 hrs by sulforhodamine B assay; how it was run: as §1
[10] = tested on: TK-10; assay: Growth inhibition of human TK10 cells at 10^-5 M incubated for 48 hrs by sulforhodamine B assay; how it was run: as §2
[11] = tested on: RXF 393; assay: Growth inhibition of human RXF393 cells at 10^-5 M incubated for 48 hrs by sulforhodamine B assay; how it was run: as §1
[12] = tested on: ACHN; assay: Growth inhibition of human ACHN cells at 10^-5 M incubated for 48 hrs by sulforhodamine B assay; how it was run: as §1
[13] = tested on: CAKI-1; assay: Growth inhibition of human Caki1 cells at 10^-5 M incubated for 48 hrs by sulforhodamine B assay; how it was run: as §1
[14] = tested on: A498; assay: Growth inhibition of human A498 cells at 10^-5 M incubated for 48 hrs by sulforhodamine B assay; how it was run: as §1
[15] = tested on: 786-0; assay: Growth inhibition of human 786-0 cells at 10^-5 M incubated for 48 hrs by sulforhodamine B assay; how it was run: as §1
[16] = tested on: NCI/ADR-RES; assay: Growth inhibition of human NCI/ADR-RES cells at 10^-5 M incubated for 48 hrs by sulforhodamine B assay; how it was run: as §1
[17] = tested on: SK-OV-3; assay: Growth inhibition of human SKOV3 cells at 10^-5 M incubated for 48 hrs by sulforhodamine B assay; how it was run: as §1
[18] = tested on: OVCAR-8; assay: Growth inhibition of human OVCAR8 cells at 10^-5 M incubated for 48 hrs by sulforhodamine B assay; how it was run: as §1
[19] = tested on: OVCAR-4; assay: Growth inhibition of human OVCAR4 cells at 10^-5 M incubated for 48 hrs by sulforhodamine B assay; how it was run: as §1
[20] = tested on: OVCAR-5; assay: Growth inhibition of human OVCAR5 cells at 10^-5 M incubated for 48 hrs by sulforhodamine B assay; how it was run: as §1
[21] = tested on: IGROV-1; assay: Growth inhibition of human IGROV1 cells at 10^-5 M incubated for 48 hrs by sulforhodamine B assay; how it was run: as §1
[22] = tested on: OVCAR-3; assay: Growth inhibition of human OVCAR3 cells at 10^-5 M incubated for 48 hrs by sulforhodamine B assay; how it was run: as §1
[23] = tested on: UACC-62; assay: Growth inhibition of human UACC62 cells at 10^-5 M incubated for 48 hrs by sulforhodamine B assay; how it was run: as §2
[24] = tested on: SK-MEL-5; assay: Growth inhibition of human SK-MEL-5 cells at 10^-5 M incubated for 48 hrs by sulforhodamine B assay; how it was run: as §1
[25] = tested on: UACC-257; assay: Growth inhibition of human UACC257 cells at 10^-5 M incubated for 48 hrs by sulforhodamine B assay; how it was run: as §2
[26] = tested on: SK-MEL-28; assay: Growth inhibition of human SK-MEL-28 cells at 10^-5 M incubated for 48 hrs by sulforhodamine B assay; how it was run: as §1
[27] = tested on: MDA-MB-435; assay: Growth inhibition of human MDA-MB-435 cells at 10^-5 M incubated for 48 hrs by sulforhodamine B assay; how it was run: as §1
[28] = tested on: SK-MEL-2; assay: Growth inhibition of human SK-MEL-2 cells at 10^-5 M incubated for 48 hrs by sulforhodamine B assay; how it was run: as §1
[29] = tested on: M14; assay: Growth inhibition of human M14 cells at 10^-5 M incubated for 48 hrs by sulforhodamine B assay; how it was run: as §1
[30] = tested on: U-251; assay: Growth inhibition of human U251 cells at 10^-5 M incubated for 48 hrs by sulforhodamine B assay; how it was run: as §2
[31] = tested on: LOX IMVI; assay: Growth inhibition of human LOXIMVI cells at 10^-5 M incubated for 48 hrs by sulforhodamine B assay; how it was run: as §1
[32] = tested on: SNB-19; assay: Growth inhibition of human SNB19 cells at 10^-5 M incubated for 48 hrs by sulforhodamine B assay; how it was run: as §1
[33] = tested on: SNB-75; assay: Growth inhibition of human SNB75 cells at 10^-5 M incubated for 48 hrs by sulforhodamine B assay; how it was run: as §1
[34] = tested on: SF-539; assay: Growth inhibition of human SF539 cells at 10^-5 M incubated for 48 hrs by sulforhodamine B assay; how it was run: as §1
[35] = tested on: SF-268; assay: Growth inhibition of human SF268 cells at 10^-5 M incubated for 48 hrs by sulforhodamine B assay; how it was run: as §1
[36] = tested on: SF-295; assay: Growth inhibition of human SF295 cells at 10^-5 M incubated for 48 hrs by sulforhodamine B assay; how it was run: as §1
[37] = tested on: SW-620; assay: Growth inhibition of human SW620 cells at 10^-5 M incubated for 48 hrs by sulforhodamine B assay; how it was run: as §2
[38] = tested on: HT-29; assay: Growth inhibition of human HT-29 cells at 10^-5 M incubated for 48 hrs by sulforhodamine B assay; how it was run: as §1
[39] = tested on: KM12; assay: Growth inhibition of human KM12 cells at 10^-5 M incubated for 48 hrs by sulforhodamine B assay; how it was run: as §1
[40] = tested on: HCT-116; assay: Growth inhibition of human HCT116 cells at 10^-5 M incubated for 48 hrs by sulforhodamine B assay; how it was run: as §1
[41] = tested on: HCT-15; assay: Growth inhibition of human HCT15 cells at 10^-5 M incubated for 48 hrs by sulforhodamine B assay; how it was run: as §1
[42] = tested on: HCC 2998; assay: Growth inhibition of human HCC2998 cells at 10^-5 M incubated for 48 hrs by sulforhodamine B assay; how it was run: as §1
[43] = tested on: NCI-H522; assay: Growth inhibition of human NCI-H522 cells at 10^-5 M incubated for 48 hrs by sulforhodamine B assay; how it was run: as §1
[44] = tested on: COLO 205; assay: Growth inhibition of human COLO205 cells at 10^-5 M incubated for 48 hrs by sulforhodamine B assay; how it was run: as §1
[45] = tested on: NCI-H460; assay: Growth inhibition of human NCI-H460 cells at 10^-5 M incubated for 48 hrs by sulforhodamine B assay; how it was run: as §1
[46] = tested on: NCI-H23; assay: Growth inhibition of human NCI-H23 cells at 10^-5 M incubated for 48 hrs by sulforhodamine B assay; how it was run: as §1
[47] = tested on: NCI-H322M; assay: Growth inhibition of human NCI-H322M cells at 10^-5 M incubated for 48 hrs by sulforhodamine B assay; how it was run: as §1
[48] = tested on: NCI-H226; assay: Growth inhibition of human NCI-H226 cells at 10^-5 M incubated for 48 hrs by sulforhodamine B assay; how it was run: as §1
[49] = tested on: HOP-62; assay: Growth inhibition of human HOP62 cells at 10^-5 M incubated for 48 hrs by sulforhodamine B assay; how it was run: as §1
[50] = tested on: HOP-92; assay: Growth inhibition of human HOP92 cells at 10^-5 M incubated for 48 hrs by sulforhodamine B assay; how it was run: as §1
[51] = tested on: A549; assay: Growth inhibition of human A549/ATCC cells at 10^-5 M incubated for 48 hrs by sulforhodamine B assay; how it was run: as §1
[52] = tested on: EKVX; assay: Growth inhibition of human EKVX cells at 10^-5 M incubated for 48 hrs by sulforhodamine B assay; how it was run: as §1
[53] = tested on: SR; assay: Growth inhibition of human SR cells at 10^-5 M incubated for 48 hrs by sulforhodamine B assay; how it was run: as §1
[54] = tested on: MOLT-4; assay: Growth inhibition of human MOLT4 cells at 10^-5 M incubated for 48 hrs by sulforhodamine B assay; how it was run: as §1
[55] = tested on: RPMI-8226; assay: Growth inhibition of human RPMI8226 cells at 10^-5 M incubated for 48 hrs by sulforhodamine B assay; how it was run: as §1
[56] = tested on: K562; assay: Growth inhibition of human K562 cells at 10^-5 M incubated for 48 hrs by sulforhodamine B assay; how it was run: as §1
[57] = tested on: CCRF-CEM; assay: Growth inhibition of human CCRF-CEM cells at 10^-5 M incubated for 48 hrs by sulforhodamine B assay; how it was run: as §1
[58] = tested on: HL-60(TB); assay: Growth inhibition of human HL-60(TB) cells at 10^-5 M incubated for 48 hrs by sulforhodamine B assay
How it was run: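 Run in the NCI59 cell-line one-dose screen, with each compound tested at a single concentration of 1 × 10−5 M.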

Measured: growth inhibition (GI)

COC(=O)C[C@H]1[C@@]2(C)C[C@@]34O[C@@]5(C)O[C@]6([C@@H]7CC(=O)O[C@@H](c8ccoc8)[C@]7(C)CC[C@]6(O5)[C@@]13C)[C@@H](OC(C)=O)[C@@]4(OC(C)=O)[C@H]2OC(C)=O
inactive: all assays above
